In ChEMBL document CHEMBL2311444, “Synthesis of derivatives of the keto-pyrrolyl-difluorophenol scaffold: some structural aspects for aldose reductase inhibitory activity and selectivity” (Bioorg Med Chem, 2013) one finds Ratio IC50, IC50 and inhibition data, which are given here for 7 compounds.

One test is filed under the species Rattus norvegicus. Briefly: Selectivity index, ratio of IC50 for Fischer-344 rat kidney ALR1 to IC50 for Fischer-344 rat lens ALR2. It counts as tissue-based. The conditions noted are these: Lens of camera-type eye. In outline: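 Selectivity index calculated from the IC50 values of two spectrophotometric NADPH-consumption assays (340 nm). Rat kidney ALR1 was measured at 37 °C and rat lens ALR2 at 30 °C. Each IC50 was derived by least-squares fitting of triplicate five-concentration log(dose)–response data.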

The target in test [1] is Aldo-keto reductase family 1 member B1 (Rattus norvegicus, UniProt P07943). Briefly: Inhibition of Fischer-344 rat lens ALR2 by spectrophotometry.
The target in test [2] is Aldo-keto reductase family 1 member A1 (Rattus norvegicus, UniProt P51635). Briefly: Inhibition of Fischer-344 rat kidney ALR1 using D-glycuronate as substrate by spectrophotometry.
Aldo-keto reductase family 1 member A1, sequence (P51635 whole entry, looked up): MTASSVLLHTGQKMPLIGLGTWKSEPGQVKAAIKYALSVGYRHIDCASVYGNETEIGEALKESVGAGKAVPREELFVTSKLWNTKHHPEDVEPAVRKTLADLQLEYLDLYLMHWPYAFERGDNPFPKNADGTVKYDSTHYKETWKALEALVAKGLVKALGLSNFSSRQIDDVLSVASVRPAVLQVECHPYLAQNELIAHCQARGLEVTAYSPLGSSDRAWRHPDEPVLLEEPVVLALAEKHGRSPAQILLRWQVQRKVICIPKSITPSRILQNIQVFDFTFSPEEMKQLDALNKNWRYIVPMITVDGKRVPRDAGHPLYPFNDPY
Test [3] deals with Aldo-keto reductase family 1 member A1 (Rattus norvegicus) (UniProt P51635). Briefly: Inhibition of Fischer-344 rat kidney ALR1 using D-glycuronate as substrate at 10' -5 M by spectrophotometry.
Aldo-keto reductase family 1 member A1 (Rattus norvegicus), sequence (P51635 whole entry, looked up): as above

pIC50: −log10 of the molar value.

A word on the pIC50: it is the IC50 on a negative log10 scale, so that one unit is a factor of ten. Usually inhibition stands for how much of the control response was suppressed. High values mean a response far below the control, low ones a response near the control. With `O=C(c1ccc(-c2ccccc2)cc1)c1cccn1-c1cc(F)c(O)c(F)c1`, the Ratio IC50 in the test listed under Rattus norvegicus came out at 238. The pIC50 in test [1] is 6.29; in test [2], 3.92. The compound further yielded an inhibition in test [3] of 5.85%.
As to `O=C(c1cccn1-c1cc(F)c(O)c(F)c1)C(F)(F)F`, in the test filed under Rattus norvegicus, the Ratio IC50 stood at 20.3. Also, the pIC50 in test [1] is 6.03; in test [2] it was 4.72. Besides, in test [3], the inhibition is 26.5%.
In the case of `O=C(c1ccn(-c2cc(F)c(O)c(F)c2)c1)c1ccc(Br)cc1F`, the negative-log IC50 (pIC50) is 6.40 in test [1] and 5.37 in test [2].
With `O=C(c1ccc(OC(F)(F)F)cc1)c1cccn1-c1cc(F)c(O)c(F)c1`, the Ratio IC50 in the test filed under Rattus norvegicus turned out to be 31.1. The negative-log IC50 (pIC50) was 6.28 in test [1] and 4.79 in test [2]. Besides, the inhibition in test [3] worked out at 30.9%.
The corresponding values for `O=C(c1ccc(Br)cc1F)c1cccn1-c1cc(F)c(O)c(F)c1` are 1, 6.72, 6.72 and 96.8%.
The corresponding values for `O=C(c1ccc(OC(F)(F)F)cc1)c1ccn(-c2cc(F)c(O)c(F)c2)c1` are 17.5, 6.12, 4.88 and 38%.
Taken in the same sequence, the figures for `O=C(c1ccc(-c2ccccc2)cc1)c1ccn(-c2cc(F)c(O)c(F)c2)c1` were 1.87, 5.64, 5.25 and 72.8%.
